Converted amounts (≈) assume the structure as drawn. The source made the active and inactive calls. The calls are words filed in the database; no cut-off is given here.
Key:
[1] = Anti-inflammatory activity assessed as inhibition of bovine serum albumin denaturation at 10 to 500 ug/ml incubated for 15 mins at 37 degC; assay type: functional
Method in brief: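 Compounds dissolved in minimal DMF, diluted in 0.2 M phosphate buffer pH 7.4 (final DMF <2.5%). 4 mL test solution mixed with 1 mL of 1 mM albumin and held 15 min at 37 °C, then heated 15 min at 70 °C to denature. After cooling, turbidity read at 660 nm. % inhibition calculated against a no-drug control.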

A549 = assay: Cytotoxicity against human A549 cells at 1 to 500 ug/ml incubated for 24 hrs by MTT assay; assay type: functional, cell-based
Method in brief: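 A549 lung cancer cells grown in MEM with 10% FBS, penicillin and streptomycin, at 37 °C under 5% CO2. Compounds made up at 2 mg/mL in DMSO, filter-sterilized, diluted in medium to 1, 10, 50, 100 and 500 μg/mL. Exposure 24 h, 0.1% DMSO control. MTT (5 mg/mL stock) added for 4 h, formazan dissolved in DMSO, read at 545 nm. Triplicate.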

[2] = Antioxidant activity assessed as H2O2 scavenging activity; assay type: physicochemical
Method in brief: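 H2O2 prepared at 2.0 mM in 0.2 M phosphate buffer pH 7.4. Compounds at 10–50 μg/mL added to 0.6 mL of this solution and made up to 4 mL with buffer. H2O2 absorbance read at 230 nm against a buffer blank. % inhibition = [(blank−test)/blank]×100, IC50 derived from the concentration series.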

[3] = Antioxidant activity assessed as DPPH radical scavenging activity; assay type: physicochemical
Method in brief: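 DPPH stock 0.1 mmol in DMSO. 1 mL sample diluted with 2 mL DMSO, mixed with 2 mL DPPH stock, absorbance at 517 nm. Tested at 10–50 μg/mL. % inhibition = [(blank−test)/blank]×100, IC50 derived from the concentration series. Run twice.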

Structure (SMILES) | IC50 [2] [µg/mL] | IC50 [3] [µg/mL] | inhibition [1] | Activity (A549)
COc1cc(/C=C/C(=O)/C=C(O)/C=C/c2ccc(OCC(=O)NC3CCCCC3)c(OC)c2)ccc1OCC(=O)NC1CCCCC1 | 26.14 (≈ 40.4 µM) | 16 (≈ 24.7 µM) | Active | Active
COc1cc(/C=C/C(=O)/C=C(O)/C=C/c2ccc(OCC(=O)Nc3ccccc3)c(OC)c2)ccc1OCC(=O)Nc1ccccc1 | 63.7 (≈ 100 µM) | 23.77 (≈ 37.5 µM) | Active | Active
O=C1O[C@H]([C@@H](O)CO)C(O)=C1O [ASCORBIC ACID] | 67.54 (≈ 383 µM) | 32.74 (≈ 186 µM) | – | –
O=C(O)Cc1ccccc1Nc1c(Cl)cccc1Cl | – | – | Active | –
COc1cc(/C=C/C(=O)/C=C(O)/C=C/c2ccc(OCC(=O)N(C)c3ccccc3)c(OC)c2)ccc1OCC(=O)N(C)c1ccccc1 | 63.21 (≈ 95.4 µM) | 12.05 (≈ 18.2 µM) | Active | Active
COc1cc(/C=C/C(=O)CC(=O)/C=C/c2ccc(O)c(OC)c2)ccc1O [CURCUMIN] | 34.71 (≈ 94.2 µM) | 14.83 (≈ 40.3 µM) | Active | Active
CCN(CC)C(=O)COc1ccc(/C=C/C(=O)/C=C(O)/C=C/c2ccc(OCC(=O)N(CC)CC)c(OC)c2)cc1OC | 68.16 (≈ 115 µM) | 19.68 (≈ 33.1 µM) | Active | Active
COc1cc(/C=C/C(=O)/C=C(O)/C=C/c2ccc(OCC(=O)Nc3cccc4ccccc34)c(OC)c2)ccc1OCC(=O)Nc1cccc2ccccc12 | 41.4 (≈ 56.3 µM) | 12.65 (≈ 17.2 µM) | – | Active

The next lines start with results.

IC50 [2] [µg/mL] | IC50 [3] [µg/mL] | Structure (SMILES) | inhibition [1] | Activity (A549)
61.98 (≈ 93.5 µM) | 22.85 (≈ 34.5 µM) | COc1cc(/C=C/C(=O)/C=C(O)/C=C/c2ccc(OCC(=O)Nc3ccc(C)cc3)c(OC)c2)ccc1OCC(=O)Nc1ccc(C)cc1 | Active | Active
65.4 (≈ 93 µM) | 12.92 (≈ 18.4 µM) | COc1cc(/C=C/C(=O)/C=C(O)/C=C/c2ccc(OCC(=O)Nc3ccc(Cl)cc3)c(OC)c2)ccc1OCC(=O)Nc1ccc(Cl)cc1 | – | Active
70.51 (≈ 105 µM) | 24.26 (≈ 36.2 µM) | COc1cc(/C=C/C(=O)/C=C(O)/C=C/c2ccc(OCC(=O)Nc3ccc(F)cc3)c(OC)c2)ccc1OCC(=O)Nc1ccc(F)cc1 | Active | Active

Reference: ChEMBL document CHEMBL3616457, “Synthesis and biological evaluation of new symmetric curcumin derivatives” (Bioorg Med Chem Lett, 2015)
